From PubChem
Only some compounds are listed: those with a hit (about 2.3% of all), similar ones and a draw of the others.
TRPC4 inh = inhibitors of mouse TRPC4 channel, primary screen, Fluo4 calcium, HEK293 TRPC4beta/mu-opioid cells; B-score at 10 µM; Short transient receptor potential channel 4 (Mus musculus), Q9QUQ5; 300,000 compounds, 0.39% hits; AID 2247, 2010; DAMGO-evoked Fluo4 calcium flux; active compounds read low;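 active means B-score over 3 SD under the library average, no early fluorescence shift, positive overall ratio signal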
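Assay system: TRPC4beta/mu-opioid receptor HEK293 cell line; compound dosing: single concentration per test compound; detection: Fluo4 Ca2+ flux fluorescence; evaluation: per-well B score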
TRPC6 inh = mouse TRPC6 channel inhibitors, primary screen, cell-based, HEK293, membrane potential dye; ACh-evoked depolarization; active compounds read low; B-score at 10 µM; 310,000 compounds, 1.1% hits; AID 2553, 2010;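 active means B-score under library mean minus 3 SD, initial fluorescence not abnormally high, positive integrated signal ratio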;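 further: B-score derived from integrated fluorescence ratio over the kinetic read; more negative B-score means stronger inhibition of depolarization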
TRPC4 PAM = positive allosteric modulators of TRPC4, primary screen, cell-based, mouse TRPC4beta, HEK293 mu-opioid, Fluo-4 calcium. Short transient receptor potential channel 4 (Mus musculus), Q9QUQ5. DAMGO EC20, Fluo-4 Ca2+ flux; active compounds read high. B-score at 10 µM. 310,000 compounds, 0.42% hits. AID 2227, 2009;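 active means B-score of calcium response area above 5 SD of library B-scores, with initial fluorescence ratio within 5 SD of library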;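 further: B-score of integrated fluorescence ratio over time as area under calcium response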
TRPC4 agonist = activators of mouse TRPC4 channel, primary screen, Fluo4 calcium, HEK293 TRPC4beta/mu-opioid cells; B-score at 10 µM; 310,000 compounds, 0.49% hits; Short transient receptor potential channel 4 (Mus musculus), Q9QUQ5; Fluo4 calcium fluorescence; active compounds read high;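 active means B-score above 5 SD of library B-scores, and initial fluorescence ratio not above library mean plus 5 SD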;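 further: positive B-score marks a calcium rise read as TRPC4 activation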
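Material: HEK293 stable line with TRPC4beta plus mu-opioid receptor; technique: Fluo4 calcium-sensitive dye fluorescence, kinetic, 1 Hz baseline; timing: Fluo4 dye loading 45 min at room temperature, 110 s recording; controls: assay buffer as low control, maximal DAMGO as high control; read-out: integrated baseline-normalised fluorescence ratio, converted to per-well B score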
TRPC6 activator = mouse TRPC6 channel activators, primary screen, cell-based, HEK293, membrane potential dye; 310,000 compounds, 0.13% hits; HEK293-TRPC6 membrane potential dye fluorescence; active compounds read high; AID 2550, 2010; B-score at 10 µM;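 active means B-score of the integrated fluorescence ratio above library mean plus 3 SD, and starting fluorescence ratio within library mean plus 5 SD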;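 further: higher score means more depolarization so channel activation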
TRPC4 sel inh 2 = second check of whether TRPC6 inhibitors also affect mouse TRPC4; 920 compounds, 42% hits; shares compounds with TRPC6 inh; HEK293 TRPC4/MOR, membrane potential dye fluorescence; channel activated by saturating DAMGO dose; inhibition, % at 10 µM;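 active means compounds whose fluorescence signal differed from control wells by over 3 SD, either direction, in both duplicate plates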
TRPC4 spec = mouse TRPC4 modulation by TRPC6 hits, confirmation, selectivity assay for TRPC6 inhibitor project, cell-based, HEK293 TRPC4/mu-opioid, membrane potential dye. 920 compounds, 61% hits. AID 2777, 2010. membrane potential fluorescence. activity change, negative = inhibition, % at 10 µM. shares compounds with TRPC6 inh;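 active means rise or fall in signal beyond 3 SD of buffer-only wells in both replicate plates, either sign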;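 further: integrated kinetic ratio of fluorescence range over baseline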
HEK293 MPD ctr 2-1 = nonspecific membrane potential effects, parental HEK293, confirmation, counter-screen for TRPC6 inhibitor project, cell-based, second counter screen; signal change vs control, % at 10 µM; AID 2779, 2010; shares compounds with TRPC6 inh; parental HEK293 membrane potential dye fluorescence; maximal acetylcholine challenge after compound addition; 920 compounds, 31% hits;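 active means membrane potential signal moving either way by over 3 SD of the maximum-effect control, in both duplicate plates, meaning non-specific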
HEK293 MPD ctr-1 = membrane potential modulation in parental HEK293, confirmation, counter-screen for TRPC6 inhibitor project, cell-based; shares compounds with TRPC6 inh; parental HEK293 membrane potential dye fluorescence; membrane potential signal change, % at 10 µM; 920 compounds, 60% hits; AID 2780, 2010;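 active means membrane potential signal shifting up or down by more than 3 SD of buffer-only wells, on both duplicate plates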
HEK293 MPD ctr-2 = parental HEK293 membrane potential modulation, confirmation, counter-screen for TRPC6 modulator project, cell-based; 2,400 compounds, 51% hits; AID 488924, 2010; shares compounds with TRPC6 inh; membrane potential dye fluorescence; membrane potential signal change, % at 10 µM;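 active means membrane potential signal moves up or down beyond 5 SD from buffer-only wells, on both duplicate plates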
HEK293 MPD ctr 2-2 = parental HEK293 nonspecific activity of TRPC6 modulators, second screen | shares compounds with TRPC6 inh | membrane potential dye fluorescence; after compound, maximal acetylcholine stimulation | inhibition, % at 10 µM | 2,400 compounds, 14% hits | AID 488926;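 active means membrane potential signal drops by more than 5 SD from the mean control signal, in both duplicate plates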;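 further: plate controls were acetylcholine ECmax control wells for no effect and buffer only wells for full effect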
TRPC4/MOR mod = TRPC4 modulation by TRPC6 hit compounds, confirmation, selectivity assay for TRPC6 modulator project, cell-based, HEK293 TRPC4/mu-opioid, membrane potential dye, mouse. shares compounds with TRPC6 inh. membrane potential fluorescence. percent change from control (negative = decrease, positive = increase), % at 10 µM. 2,400 compounds, 69% hits. AID 488927, 2010;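 active means membrane potential signal moved up or down beyond 5 SD of buffer control wells, in both duplicate plates, actives on both sides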;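 further: plate controls were assay buffer wells for no effect and DAMGO maximal-effect wells for full effect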
TRPC4/MOR inh 2 = second selectivity test of TRPC6 modulators against mouse TRPC4. 2,400 compounds, 55% hits. AID 488928. shares compounds with TRPC6 inh. HEK293 TRPC4/mu-opioid, membrane potential dye fluorescence; stimulated with maximal-effect DAMGO. inhibition, % at 10 µM;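 active means drop in membrane potential signal beyond 5 SD of the control wells in both duplicate plates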;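 further: TRPC4 counter screen for TRPC6 hits run under conditions tuned for TRPC6 not TRPC4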
TRPC6 inh conf = mouse TRPC6 channel inhibitors, confirmation, HEK293 cells, membrane potential dye, duplicate; shares compounds with TRPC6 inh; ACh-evoked depolarization; inhibition, % at 10 µM; 3,300 compounds, 43% hits;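 active means fluorescence ratio falls more than 5 SD below the full-stimulation control mean, in both duplicate runs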;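 further: integrated fluorescence ratio of peak minus minimum over baseline after agonist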
TRPC6 act conf = mouse TRPC6 channel activators, confirmation, HEK293 cells, membrane potential dye, duplicate | shares compounds with TRPC6 inh | HEK293-TRPC6 membrane potential dye fluorescence, FDSS | activation, % at 10 µM | 2,800 compounds, 11% hits;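 active means ratio signal rise beyond 5 SD above unstimulated control wells' mean, seen in both duplicate runs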;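 further: plate controls were buffer EC0 wells for no effect and acetylcholine ECmax response for full effect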
Active calls of the source: *; i = inactive; / = no result shown.

SMILES	TRPC4 inh	TRPC6 inh	TRPC4 PAM	TRPC4 agonist	TRPC6 activator	TRPC4 sel inh 2	TRPC4 spec	HEK293 MPD ctr 2-1	HEK293 MPD ctr-1	HEK293 MPD ctr-2	HEK293 MPD ctr 2-2	TRPC4/MOR mod	TRPC4/MOR inh 2	TRPC6 inh conf	TRPC6 act conf
COc1cc(/C=C(\C#N)c2nc3ccccc3[nH]2)cc(OC)c1O	i	-5.3*	i	i	13.7*	/	/	/	/	612.0%*	i	99.5%*	57.5%*	i	i
OC(c1cccs1)(c1cccs1)C1C[N+]2(CF)CCC1CC2 (stereo not drawn)	i	-6.44*	i	i	i	/	/	/	/	i	i	i	i	40.0%*	i
Cc1c(Cl)cccc1NC(=O)CNCc1ccccc1F	i	-5.26*	i	i	i	/	/	/	/	i	i	18.0%*	i	i	/
Cc1ccc(S(=O)(=O)N2CCC(=O)N(CCOC(=O)Nc3cc(C)cc(C)c3)CC2)cc1	i	-8.28*	i	i	14.3*	/	/	/	/	i	i	12.5%*	i	90.0%*	141.5%*
CC1CCCN(C(=O)COc2ccc(-c3ccccc3)cc2)C1 (stereo not drawn)	i	-5.96*	i	i	i	/	/	/	/	i	i	10.5%*	i	i	/
CNS(=O)(=O)c1cccc(C(=O)OCc2cc(=O)oc3c(C)c(O)ccc23)c1	i	-6.26*	i	i	i	/	/	/	/	i	i	i	54.0%*	i	i
COc1ccccc1C(=O)NCCC(=O)Nc1ccc(OC(F)(F)F)cc1	i	i	i	i	i	/	/	/	/	/	/	/	/	/	/
Cc1ccc(N/C(N)=N/c2nc(C)cc(C)n2)cc1	i	i	i	i	i	/	/	/	/	/	/	/	/	/	/
Cc1ccn2c(NC(=O)C(C)(C)Oc3ccc(Cl)cc3)c(-c3cccs3)nc2c1	i	-8.79*	i	i	i	/	/	/	/	-120.0%*	i	-26.0%*	87.5%*	58.0%*	i
